Measured values as given in ChEMBL document CHEMBL1137710, “Synthesis and in vitro antitumor activity of new quinoxaline derivatives” (2009).

Tests used:
Type in all cases: functional
K562 = test: Growth inhibition of human K562 cells after 48 hrs by sulforhodamine B assay; conditions: K562, 48 h
Method in brief: (§1)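 NCI 60-human-tumor-cell-line panel, with compounds tested over a 5-log dose range. Values are taken from dose-response curves as log10 molar concentrations: GI50 is 50% net growth inhibition, TGI is total growth inhibition, and LC50 is 50% net cell death.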

M14 = test: Growth inhibition of human M14 cells after 48 hrs by sulforhodamine B assay; conditions: M14, 48 h; method in brief: as §1
OVCAR-3 = test: Growth inhibition of human OVCAR-3 cells after 48 hrs by sulforhodamine B assay; conditions: OVCAR-3, 48 h; method in brief: as §1
NCI-H460 = test: Anticancer activity against human NCI-H460 cells assessed as cell growth at 100 uM after 48 hrs by sulforhodamine B assay; conditions: NCI-H460, 48 h, read-out: Activity
HL-60(TB) = test: Growth inhibition of human HL-60(TB) cells after 48 hrs by sulforhodamine B assay; conditions: HL-60, 48 h
Method in brief: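 Tested only on compounds active in a three-line prescreen, in the NCI 60-human-tumour-cell-line panel over a 5-log dose range. Values come from dose–response curves as log10 molar GI50, the concentration inhibiting 50% net cell growth. Log10 TGI (total growth inhibition) and log10 LC50 (50% net cell death) were derived too. Mean graph midpoints include insensitive lines at the highest concentration tested.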

NCI-H522 = test: Growth inhibition of human NCI-H522 cells after 48 hrs by sulforhodamine B assay; conditions: NCI-H522, 48 h; method in brief: as §1
CAKI-1 = test: Growth inhibition of human Caki1 cells after 48 hrs by sulforhodamine B assay; conditions: CAKI-1, 48 h; method in brief: as §1
SK-MEL-28 = test: Growth inhibition of human SK-MEL-28 cells after 48 hrs by sulforhodamine B assay; conditions: SK-MEL-28, 48 h; method in brief: as §1
SF-268 [1] = test: Growth inhibition of human SF268 cells after 48 hrs by sulforhodamine B assay; conditions: SF-268, 48 h; method in brief: as §1
[2] = Growth inhibition of human Hs 578T cells after 48 hrs by sulforhodamine B assay; method in brief: as §1
MCF7 [3] = test: Anticancer activity against human MCF7 cells assessed as cell growth at 100 uM after 48 hrs by sulforhodamine B assay; conditions: MCF7, 48 h, read-out: Activity
NCI-H322M = test: Growth inhibition of human NCI-H322M cells after 48 hrs by sulforhodamine B assay; method in brief: as §1
SW-620 = test: Growth inhibition of human SW620 cells after 48 hrs by sulforhodamine B assay; conditions: SW-620, 48 h
Method in brief: (§2)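 Run in the NCI 60-human-tumour-cell-line panel, tested over a 5-log dose range. Dose–response curves gave three values per cell line, each as a log10 molar concentration: GI50 (50% inhibition of net cell growth), TGI (total inhibition of net growth) and LC50 (50% net cell death). The mean graph midpoint is the arithmetic mean over all lines, with insensitive lines entered at the highest concentration tested.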

LOX IMVI = test: Growth inhibition of human LOXIMVI cells after 48 hrs by sulforhodamine B assay; method in brief: as §1
HOP-62 = test: Growth inhibition of human HOP62 cells after 48 hrs by sulforhodamine B assay; conditions: HOP-62, 48 h; method in brief: as §1
SNB-19 = test: Growth inhibition of human SNB19 cells after 48 hrs by sulforhodamine B assay; conditions: SNB-19, 48 h; method in brief: as §2
SF-268 [4] = test: Anticancer activity against human SF268 cells assessed as cell growth at 100 uM after 48 hrs by sulforhodamine B assay; conditions: SF-268, 48 h, read-out: Activity
MCF7 [5] = test: Growth inhibition of human MCF7 cells after 48 hrs by sulforhodamine B assay; conditions: MCF7, 48 h; method in brief: as §1
OVCAR-4 = test: Growth inhibition of human OVCAR4 cells after 48 hrs by sulforhodamine B assay; conditions: OVCAR-4, 48 h; method in brief: as §1
OVCAR-8 = test: Growth inhibition of human OVCAR8 cells after 48 hrs by sulforhodamine B assay; conditions: OVCAR-8, 48 h; method in brief: as §1
786-0 = test: Growth inhibition of human 786-0 cells after 48 hrs by sulforhodamine B assay; conditions: 786-0, 48 h; method in brief: as §1
IGROV-1 = test: Growth inhibition of human IGROV1 cells after 48 hrs by sulforhodamine B assay; conditions: IGROV-1, 48 h; method in brief: as §1
NCI/ADR-RES = test: Growth inhibition of human NCI/ADR-RES cells after 48 hrs by sulforhodamine B assay; method in brief: as §1
[6] = Growth inhibition of human […] cells after 48 hrs by sulforhodamine B assay; method in brief: as §1
UACC-62 = test: Growth inhibition of human UACC62 cells after 48 hrs by sulforhodamine B assay; conditions: UACC-62, 48 h; method in brief: as §2
MDA-MB-435 = test: Growth inhibition of human MDA-MB-435 cells after 48 hrs by sulforhodamine B assay; conditions: MDA-MB-435, 48 h; method in brief: as §1
UO-31 = test: Growth inhibition of human UO31 cells after 48 hrs by sulforhodamine B assay; conditions: UO-31, 48 h; method in brief: as §2
PC-3 = test: Growth inhibition of human PC3 cells after 48 hrs by sulforhodamine B assay; conditions: PC-3, 48 h; method in brief: as §1
U-251 = test: Growth inhibition of human U251 cells after 48 hrs by sulforhodamine B assay; conditions: U-251, 48 h; method in brief: as §2
[7] = read-out: pLC50 (the source's name) (converted)

Structure (SMILES): Nc1cc(N)c2nc(-c3ccccc3)c(NCc3ccc(Cl)c(Cl)c3)nc2c1
- GI50 (K562): 3.09 µM
- LC50 (K562): > 100 µM
- TGI (K562; read-out: pTGI (converted)): 17.8 µM
- GI50 (M14): 15.8 µM
- CC50 (M14; [7]): 75.9 µM
- TGI (M14; read-out: pTGI (converted)): 34.7 µM
- GI50 (OVCAR-3): 2.63 µM
- CC50 (OVCAR-3; [7]): 31.6 µM
- TGI (OVCAR-3; read-out: pTGI (converted)): 6.92 µM
- growth at 100 µM (NCI-H460): 0%
- GI50 (HL-60(TB)): 1.82 µM
- LC50 (HL-60(TB)): > 100 µM
- TGI (HL-60(TB); read-out: pTGI (converted)): 7.94 µM
- GI50 (NCI-H522): 2.04 µM
- LC50 (NCI-H522): 22.4 µM
- TGI (NCI-H522; read-out: pTGI (converted)): 4.9 µM
- GI50 (CAKI-1): 13.2 µM
- CC50 (CAKI-1; [7]): > 100 µM
- TGI (CAKI-1; read-out: pTGI (converted)): 52.5 µM
- GI50 (SK-MEL-28): 18.6 µM
- CC50 (SK-MEL-28; [7]): 93.3 µM
- TGI (SK-MEL-28; read-out: pTGI (converted)): 41.7 µM
- GI50 (SF-268 [1]): 20 µM
- LC50 (SF-268 [1]): > 100 µM
- TGI (SF-268 [1]; read-out: pTGI (converted)): 55 µM
- GI50 [2]: 5.89 µM
- CC50 [2, 7]: > 100 µM
- TGI ([2]; read-out: pTGI (converted)): 46.8 µM
- growth at 100 µM (MCF7 [3]): 0%
- GI50 (NCI-H322M): 13.5 µM
- LC50 (NCI-H322M): 69.2 µM
- TGI (NCI-H322M; read-out: pTGI (converted)): 30.2 µM
- GI50 (SW-620): 3.24 µM
- CC50 (SW-620; [7]): > 100 µM
- TGI (SW-620; read-out: pTGI (converted)): 9.77 µM
- GI50 (LOX IMVI): 2.14 µM
- GI50 (HOP-62): 15.8 µM
- LC50 (HOP-62): 64.6 µM
- TGI (HOP-62; read-out: pTGI (converted)): 31.6 µM
- GI50 (SNB-19): 22.4 µM
- LC50 (SNB-19): > 100 µM
- TGI (SNB-19; read-out: pTGI (converted)): 51.3 µM
- growth at 100 µM (SF-268 [4]): 0%
- GI50 (MCF7 [5]): 12.3 µM
- CC50 (MCF7 [5]; [7]): > 100 µM
- TGI (MCF7 [5]; read-out: pTGI (converted)): 53.7 µM
- GI50 (OVCAR-4): 11.7 µM
- CC50 (OVCAR-4; [7]): > 100 µM
- TGI (OVCAR-4; read-out: pTGI (converted)): > 100 µM
- GI50 (OVCAR-8): 3.39 µM
- CC50 (OVCAR-8; [7]): > 100 µM
- TGI (OVCAR-8; read-out: pTGI (converted)): 13.5 µM
- GI50 (786-0): 13.2 µM
- CC50 (786-0; [7]): 70.8 µM
- TGI (786-0; read-out: pTGI (converted)): 30.2 µM
- GI50 (IGROV-1): 1.95 µM
- CC50 (IGROV-1; [7]): 29.5 µM
- TGI (IGROV-1; read-out: pTGI (converted)): 5.89 µM
- GI50 (NCI/ADR-RES): 17.4 µM
- CC50 (NCI/ADR-RES; [7]): > 100 µM
- TGI (NCI/ADR-RES; read-out: pTGI (converted)): 45.7 µM
- GI50 [6]: 1.66 µM
- LC50 [6]: 8.32 µM
- TGI ([6]; read-out: pTGI (converted)): 3.72 µM
- GI50 (UACC-62): 14.1 µM
- CC50 (UACC-62; [7]): 67.6 µM
- TGI (UACC-62; read-out: pTGI (converted)): 30.9 µM
- GI50 (MDA-MB-435): 2.75 µM
- CC50 (MDA-MB-435; [7]): 52.5 µM
- TGI (MDA-MB-435; read-out: pTGI (converted)): 7.59 µM
- GI50 (UO-31): 4.17 µM
- CC50 (UO-31; [7]): > 100 µM
- TGI (UO-31; read-out: pTGI (converted)): > 100 µM
- GI50 (PC-3): 1.74 µM
- CC50 (PC-3; [7]): 19.1 µM
- TGI (PC-3; read-out: pTGI (converted)): 5.13 µM
- GI50 (U-251): 2.09 µM
- LC50 (50% net cell kill) (U-251): > 100 µM
